{
  "source": "ChEMBL document CHEMBL1149642",
  "about": "“Molecular design of anti-MRSA agents based on the anacardic acid scaffold” (2007)",
  "key": {"Staphylococcus aureus": {"system": "Staphylococcus aureus", "test": "Antibacterial activity against methicillin-resistant Staphylococcus aureus ATCC 33592 by broth dilution method", "assay_type": "functional", "procedure,_shortened": "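Two-fold serial broth dilution in NYG broth (0.8% nutrient broth, 0.5% yeast extract, 0.1% glucose). Compound dilutions made in DMF and added 1:100 to broth. Inoculum was an overnight culture added at 1:100. Incubated at 37 °C for 48 h. MIC taken as the lowest concentration with no visible growth. Top concentration tested was 200 (solubility limit).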"}, "Escherichia coli": {"system": "Escherichia coli", "test": "Antibacterial activity against Escherichia coli ATCC 9637", "assay_type": "functional, organism-based", "procedure,_shortened": "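Two-fold serial broth dilution in NYG broth (0.8% nutrient broth, 0.5% yeast extract, 0.1% glucose); compound dilutions in DMF, 30 µL added to 3 mL broth, inoculated with 30 µL overnight culture; 37 °C, 48 h; MIC = lowest concentration with no visible growth; top concentration 200 µg/mL (solubility-limited).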"}},
  "note": "The source made the active and inactive calls. The calls are words filed in the database; no cut-off is given here.",
  "data": [
    {"compound": "CCCCCC(CC)Cc1cccc(O)c1C(=O)O", "note": "(configuration not stated)", "values": [
      {"measurement": "MIC", "setting": "Staphylococcus aureus", "result": 6.25, "unit": "µg/mL"},
      {"measurement": "Activity", "setting": "Escherichia coli", "result": "inactive"}
    ]},
    {"compound": "O=C(O)c1c(O)cccc1CC1CCCCCCCCCCC1", "values": [
      {"measurement": "MIC", "setting": "Staphylococcus aureus", "result": 0.39, "unit": "µg/mL"},
      {"measurement": "Activity", "setting": "Escherichia coli", "result": "inactive"}
    ]},
    {"compound": "CCCCC(C)Cc1cccc(O)c1C(=O)O", "note": "(configuration not stated)", "values": [
      {"measurement": "MIC", "setting": "Staphylococcus aureus", "result": 50, "unit": "µg/mL"},
      {"measurement": "Activity", "setting": "Escherichia coli", "result": "inactive"}
    ]},
    {"compound": "O=C(O)c1c(O)cccc1CCc1cc(O)c(O)cc1O", "values": [
      {"measurement": "MIC", "setting": "Staphylococcus aureus", "result": "> 200", "unit": "µg/mL"},
      {"measurement": "Activity", "setting": "Escherichia coli", "result": "inactive"}
    ]},
    {"compound": "O=C(O)c1c(O)cccc1CCc1ccc(O)cc1O", "values": [
      {"measurement": "MIC", "setting": "Staphylococcus aureus", "result": "> 200", "unit": "µg/mL"},
      {"measurement": "Activity", "setting": "Escherichia coli", "result": "inactive"}
    ]},
    {"compound": "CCCCCC/C=C/CCCCCCCc1cccc(O)c1C(=O)O", "values": [
      {"measurement": "MIC", "setting": "Staphylococcus aureus", "result": 6.25, "unit": "µg/mL"},
      {"measurement": "Activity", "setting": "Escherichia coli", "result": "inactive"}
    ]},
    {"compound": "O=C(O)c1c(O)cccc1CCCCc1ccccc1", "values": [
      {"measurement": "MIC", "setting": "Staphylococcus aureus", "result": 25, "unit": "µg/mL"},
      {"measurement": "Activity", "setting": "Escherichia coli", "result": "inactive"}
    ]},
    {"compound": "O=C(O)c1c(O)cccc1CCc1cc(O)ccc1O", "values": [
      {"measurement": "MIC", "setting": "Staphylococcus aureus", "result": 100, "unit": "µg/mL"},
      {"measurement": "Activity", "setting": "Escherichia coli", "result": "inactive"}
    ]},
    {"compound": "C=CC/C=C\\C/C=C\\CCCCCCCc1cccc(OC(C)=O)c1C(=O)O", "values": [
      {"measurement": "MIC", "setting": "Staphylococcus aureus", "result": "> 800", "unit": "µg/mL"},
      {"measurement": "Activity", "setting": "Escherichia coli", "result": "inactive"}
    ]},
    {"compound": "CC(C)CCCC(C)CCCc1cccc(O)c1C(=O)O", "note": "(configuration not stated)", "values": [
      {"measurement": "MIC", "setting": "Staphylococcus aureus", "result": 0.39, "unit": "µg/mL"},
      {"measurement": "Activity", "setting": "Escherichia coli", "result": "inactive"}
    ]},
    {"compound": "C=CC/C=C\\C/C=C\\CCCCCCCc1cccc(O)c1C(=O)OC", "values": [
      {"measurement": "MIC", "setting": "Staphylococcus aureus", "result": "> 800", "unit": "µg/mL"},
      {"measurement": "Activity", "setting": "Escherichia coli", "result": "inactive"}
    ]},
    {"compound": "O=C(O)c1c(O)cccc1CCC1CCCCC1", "values": [
      {"measurement": "MIC", "setting": "Staphylococcus aureus", "result": 12.5, "unit": "µg/mL"},
      {"measurement": "Activity", "setting": "Escherichia coli", "result": "inactive"}
    ]},
    {"compound": "O=C(O)c1c(O)cccc1CCc1ccccc1", "values": [
      {"measurement": "MIC", "setting": "Staphylococcus aureus", "result": 100, "unit": "µg/mL"},
      {"measurement": "Activity", "setting": "Escherichia coli", "result": "inactive"}
    ]},
    {"compound": "CCCCCCCCCOC(=O)c1ccccc1O", "values": [
      {"measurement": "Activity", "setting": "Staphylococcus aureus", "result": "inactive"}
    ]},
    {"compound": "O=C(O)c1c(O)cccc1CCc1ccc(O)c(O)c1", "values": [
      {"measurement": "MIC", "setting": "Staphylococcus aureus", "result": 100, "unit": "µg/mL"},
      {"measurement": "Activity", "setting": "Escherichia coli", "result": "inactive"}
    ]},
    {"compound": "O=C(O)c1c(O)cccc1CC1CCCCC1", "values": [
      {"measurement": "MIC", "setting": "Staphylococcus aureus", "result": 25, "unit": "µg/mL"},
      {"measurement": "Activity", "setting": "Escherichia coli", "result": "inactive"}
    ]},
    {"compound": "O=C(O)c1c(O)cccc1CC1CCCC1", "values": [
      {"measurement": "MIC", "setting": "Staphylococcus aureus", "result": 100, "unit": "µg/mL"},
      {"measurement": "Activity", "setting": "Escherichia coli", "result": "inactive"}
    ]},
    {"compound": "O=C(O)c1c(O)cccc1CC1CCCCCCC1", "values": [
      {"measurement": "MIC", "setting": "Staphylococcus aureus", "result": 12.5, "unit": "µg/mL"},
      {"measurement": "Activity", "setting": "Escherichia coli", "result": "inactive"}
    ]},
    {"compound": "O=C(O)c1c(O)cccc1CCc1ccc(O)cc1", "values": [
      {"measurement": "MIC", "setting": "Staphylococcus aureus", "result": 50, "unit": "µg/mL"},
      {"measurement": "Activity", "setting": "Escherichia coli", "result": "inactive"}
    ]}
  ]
}
